The text below walks through data of PMC9574854 (Journal of Medicinal Chemistry, 2022).

Where only a bound is given, the exact number is not on record here.

One experiment concerns the target T1, PfGSK3 (Plasmodium falciparum, UniProt O77344).
T1 sequence (O77344 1-440): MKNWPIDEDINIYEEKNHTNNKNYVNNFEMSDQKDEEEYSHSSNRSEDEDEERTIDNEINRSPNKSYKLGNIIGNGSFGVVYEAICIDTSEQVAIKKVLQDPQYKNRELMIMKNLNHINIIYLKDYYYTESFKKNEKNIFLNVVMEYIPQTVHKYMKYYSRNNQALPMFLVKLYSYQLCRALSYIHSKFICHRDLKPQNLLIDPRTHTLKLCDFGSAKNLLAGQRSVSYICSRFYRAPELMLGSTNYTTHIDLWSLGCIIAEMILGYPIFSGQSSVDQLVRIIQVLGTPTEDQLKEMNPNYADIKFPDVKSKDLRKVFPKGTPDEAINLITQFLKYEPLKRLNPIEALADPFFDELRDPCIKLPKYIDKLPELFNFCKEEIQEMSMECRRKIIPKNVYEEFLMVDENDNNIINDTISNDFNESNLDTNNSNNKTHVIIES
As to the kind of experiment: KinaseSeeker split luciferase assay on PfGSK3. It is filed as biochemical. To be noted: for activity on PfGSK3, in words: screen at 1 μM; for fold increase in potency on PfGSK3: compared to IKK16. The method in brief: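 Split-luciferase binding assay: lysate with Cfluc-PfGSK3 fusion plus Fos-Nfluc, incubated 2 h with test compound in DMSO (or DMSO control) and a kinase-specific probe. Luminescence was read immediately after luciferin reagent. % inhibition = (control − sample)/control × 100. Compounds were first counter-screened against split luciferase, then screened at 1 μM.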

A further experiment has as its target T2, PfPK6 (Plasmodium falciparum, UniProt Q8IDW1).
T2 sequence (Q8IDW1 1-305): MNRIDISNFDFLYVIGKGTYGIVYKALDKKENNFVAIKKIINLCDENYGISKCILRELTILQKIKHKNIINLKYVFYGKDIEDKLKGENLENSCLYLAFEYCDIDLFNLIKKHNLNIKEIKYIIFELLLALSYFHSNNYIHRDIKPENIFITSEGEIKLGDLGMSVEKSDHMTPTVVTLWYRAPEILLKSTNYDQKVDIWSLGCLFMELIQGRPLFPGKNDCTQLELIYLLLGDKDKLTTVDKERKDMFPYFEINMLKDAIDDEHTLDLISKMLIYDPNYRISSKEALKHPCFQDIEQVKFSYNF
The experiment can be described thus: KinaseSeeker split luciferase assay on PfPK6. It is filed as biochemical. To be noted: for remaining activity at 1 µM: read-out: PfPK6 PoC@1 μM; for activity on PfPK6, in words: screen at 1 μM.

Another experiment has as its system 468 human kinases. As to the kind of experiment: DiscoverX KINOMEscan panel, selectivity score. It is filed as binding. As to conditions: for no. of kinase hits: 1 μM, 468 human kinases, PoC ≤10% (>90% inhibition).

Take `c1ccc(Nc2nccc(-c3cc4ccccc4s3)n2)cc1` [Compound 4a, 4-(Benzo[b]thiophen-2-yl)-N-phenylpyrimidin-2-amine]: the “activity on PfGSK3, in words” value on PfGSK3 is “failed to inhibit”. Moreover, at PfPK6, the remaining activity at 1 µM came out at 100% and the “activity on PfPK6, in words” value is reported as “failed to inhibit”.
In the case of `Clc1cccc(Nc2nccc(-c3cc4ccccc4s3)n2)c1` [Compound 4c, 4-(Benzo[b]thiophen-2-yl)-N-(3-chlorophenyl)pyrimidin-2-amine], the remaining activity at 1 µM on PfPK6 is 100%.
The same measure, in the same setting: for `Clc1ccccc1Nc1nccc(-c2cc3ccccc3s2)n1` [Compound 4d, 4-(Benzo[b]thiophen-2-yl)-N-(2-chlorophenyl)pyrimidin-2-amine] the value was 100%.
Same read-out and setting: for `COc1cccc(Nc2nccc(-c3cc4ccccc4s3)n2)c1` [Compound 4f, 4-(Benzo[b]thiophen-2-yl)-N-(3-methoxyphenyl)pyrimidin-2-amine] the value was 100%; for `COc1ccccc1Nc1nccc(-c2cc3ccccc3s2)n1` [Compound 4g, 4-(Benzo[b]thiophen-2-yl)-N-(2-methoxyphenyl)pyrimidin-2-amine], 100%.
Consider `c1ccc(CNc2nccc(-c3cc4ccccc4s3)n2)cc1` [Compound 4h, 4-(Benzo[b]thiophen-2-yl)-N-benzylpyrimidin-2-amine], for which the “activity on PfGSK3, in words” value at PfGSK3 is “inactive”. Further, on PfPK6, the remaining activity at 1 µM amounted to 100% and the “activity on PfPK6, in words” value was “inactive”.
`O=C(O)c1ccc(Nc2nccc(-c3cc4ccccc4s3)n2)cc1` [Compound 6, 4-((4-(Benzo[b]thiophen-2-yl)pyrimidin-2-yl)amino)benzoic acid]: the remaining activity at 1 µM on PfPK6 amounted to 100%.
For `O=C(c1ccc(Nc2nccc(-c3cc4ccccc4s3)n2)cc1)N1CCC(N2CCCCC2)CC1` [Compound 9b, [1,4′-Bipiperidin]-1′-yl(4-((4-(benzo[b]thiophen-2-yl)pyrimidin-2-yl)amino)phenyl)methanone], the “fold increase in potency on PfPK6” value at PfPK6 (compared to IKK16) is recorded as roughly 4 fold.
With `CN1CCN(CCCNC(=O)c2ccc(Nc3nccc(-c4cc5ccccc5s4)n3)cc2)CC1` [Compound 9f, 4-((4-(Benzo[b]thiophen-2-yl)pyrimidin-2-yl)amino)-N-(3-(4-methylpiperazin-1-yl)propyl)benzamide], the “fold increase in potency on PfGSK3” value on PfGSK3 is on record as 2 fold. Also, the “fold increase in potency on PfPK6” value at PfPK6 (compared to IKK16) is listed as roughly 3 fold.
With `O=C(NCCCN1CCOCC1)c1ccc(Nc2nccc(-c3cc4ccccc4s3)n2)cc1` [Compound 9g, 4-((4-(Benzo[b]thiophen-2-yl)pyrimidin-2-yl)amino)-N-(3-morpholinopropyl)benzamide], the “no. of kinase hits” value in the experiment with 468 human kinases was determined as 32.
Regarding `O=C(NC1CC1)c1ccc(Nc2nccc(-c3cc4ccccc4s3)n2)cc1` [Compound 9j, 4-((4-(Benzo[b]thiophen-2-yl)pyrimidin-2-yl)amino)-N-cyclopropylbenzamide], on PfGSK3, the “fold increase in potency on PfGSK3” value was “roughly 2 fold”.
Take `Cn1cc(NC(=O)c2ccc(Nc3nccc(-c4cc5ccccc5s4)n3)cc2)cn1` [Compound 9k, 4-((4-(Benzo[b]thiophen-2-yl)pyrimidin-2-yl)amino)-N-(1-methyl-1H-pyrazol-4-yl)benzamide]: the “activity on PfGSK3, in words” value at PfGSK3 is “no activity”. Moreover, the “activity on PfPK6, in words” value at PfPK6 is “no activity”.
Consider `O=C(c1ccc(Nc2nccc(-c3cccs3)n2)cc1)N1CCC(N2CCCC2)CC1` [Compound 18c, (4-(Pyrrolidin-1-yl)piperidin-1-yl)(4-((4-(thiophen-2-yl)pyrimidin-2-yl)amino)phenyl)methanone], for which the “activity on PfGSK3, in words” value at PfGSK3 is on record as “inactivity”.
As to `O=C(c1ccc(Nc2nccc(-c3ccco3)n2)cc1)N1CCC(N2CCCC2)CC1` [Compound 18e, (4-((4-(Furan-2-yl)pyrimidin-2-yl)amino)phenyl)(4-(pyrrolidin-1-yl)piperidin-1-yl)methanone], at PfGSK3, the “activity on PfGSK3, in words” value was “inactive”. Also, the “fold decrease in potency on PfPK6” value at PfPK6 (compared to thiophene 18c) is “more than 3 fold”.
On to `O=C(c1ccc(Nc2nccc(-c3ccc(Cl)s3)n2)cc1)N1CCC(N2CCCC2)CC1` [Compound 18j, (4-((4-(5-Chlorothiophen-2-yl)pyrimidin-2-yl)amino)phenyl)(4-(pyrrolidin-1-yl)piperidin-1-yl)methanone], for which the “LE PfPK6 (ligand efficiency)” value at PfPK6 (PfPK6 pIC50/number of heavy atoms in the molecule) is given as 0.30.
For the molecule `O=C(c1ccc(Nc2nccc(-c3ccc(-c4ccccc4)s3)n2)cc1)N1CCC(N2CCCC2)CC1` [Compound 18k, (4-((4-(5-Phenylthiophen-2-yl)pyrimidin-2-yl)amino)phenyl)(4-(pyrrolidin-1-yl)piperidin-1-yl)methanone], the “activity on PfGSK3, in words” value on PfGSK3 is “inactive”.
Take `O=C(c1ccc(Nc2nccc(-c3ccc(COCC(F)(F)F)s3)n2)cc1)N1CCC(N2CCCC2)CC1` [Compound 18m, (4-(Pyrrolidin-1-yl)piperidin-1-yl)(4-((4-(5-((2,2,2-trifluoroethoxy)methyl)thiophen-2-yl)pyrimidin-2-yl)amino)phenyl)methanone]: the “fold increase in potency on PfPK6” value on PfPK6 (compared to its alcohol counterpart (18l)) is listed as roughly 2 fold.
In the case of `O=C(c1ccc(Nc2ncc(Cl)c(-c3cc4ccccc4s3)n2)cc1)N1CCC(N2CCCC2)CC1` [Compound 18r, (4-((4-(Benzo[b]thiophen-2-yl)-5-chloropyrimidin-2-yl)amino)phenyl)(4-(pyrrolidin-1-yl)piperidin-1-yl)methanone], the “no. of kinase hits” value with 468 human kinases was 88. Moreover, the reduction in selectivity with 468 human kinases (S10 (1 μM) compared to IKK16) is roughly 2 fold. In addition, the “fold increase in potency on PfPK6” value at PfPK6 (compared to IKK16) is on record as 20 fold. The “selectivity (preference) for PfPK6 over PfGSK3” value on PfPK6 (ratio of IC50 values) was found to be 9 fold.
As for `Cc1ccc(-c2nc(Nc3ccc(C(=O)N4CCC(N5CCCC5)CC4)cc3)ncc2C)s1` [Compound 23a, (4-((5-Methyl-4-(5-methylthiophen-2-yl)pyrimidin-2-yl)amino)phenyl)(4-(pyrrolidin-1-yl)piperidin-1-yl)methanone], at PfGSK3, the “activity on PfGSK3, in words” value is on record as “did not reach our threshold”.
As for `O=C(c1ccc(Nc2ncc(Cl)c(-c3ccc(Cl)s3)n2)cc1)N1CCC(N2CCCC2)CC1` [Compound 23d, (4-((5-Chloro-4-(5-chlorothiophen-2-yl)pyrimidin-2-yl)amino)phenyl)(4-(pyrrolidin-1-yl)piperidin-1-yl)methanone], the “no. of kinase hits” value with 468 human kinases was 103.
The IC50 is the point on the concentration scale where inhibition reaches its midpoint. For the molecule `O=C(NCCCN1CCOCC1)c1ccc(Nc2ncc(Cl)c(-c3ccc(Cl)s3)n2)cc1` [Compound 23e, 4-((5-Chloro-4-(5-chlorothiophen-2-yl)pyrimidin-2-yl)amino)-N-(3-morpholinopropyl)benzamide], in the experiment with 468 human kinases, the “no. of kinase hits” value was found to be 64. Also, the “reduction of promiscuity (kinase hits)” value with 468 human kinases (compared to 23d, from 103 to 64 kinase hits) is given as roughly 40%. Further, at PfGSK3, the IC50 was less than 100 nM.
As to `Cc1ccc(-c2nc(Nc3ccc(C(=O)NCCCN4CCOCC4)cc3)ncc2Cl)s1` [Compound 23f, 4-((5-Chloro-4-(5-methylthiophen-2-yl)pyrimidin-2-yl)amino)-N-(3-morpholinopropyl)benzamide], at PfGSK3, the concentration for half-maximal inhibition (IC50) was less than 100 nM.
On to `Cc1cnc(Nc2ccc(C(=O)NCCCN3CCOCC3)cc2)nc1-c1ccc(Cl)s1` [Compound 23g, 4-((4-(5-Chlorothiophen-2-yl)-5-methylpyrimidin-2-yl)amino)-N-(3-morpholinopropyl)benzamide], for which the “activity on PfGSK3, in words” value on PfGSK3 is “did not show significant activity”.
